Measured values published in ChEMBL document CHEMBL5316281, “Trojan Horse Siderophore Conjugates Induce Pseudomonas aeruginosa Suicide and Qualify the TonB Protein as a Novel Antibiotic Target” (2023).
Activity calls are given as the source filed them. No cut-off for these calls is given here. Where a SMILES comes first, the peptide text is derived from it. The star is where a group is joined. X1 = O=C(COCC(=O)*)NCCOCCOCCOCCOCCOCCOCCOCCOCCn1cc(CCCC(=O)Nc2c(CNC(=O)c3cccc(O)c3O)cc(CNC(=O)c3cccc(O)c3O)cc2CNC(=O)c2cccc(O)c2O)nn1

Legend:
[1] = system: Pseudomonas aeruginosa; assay: Antimicrobial activity against Pseudomonas aeruginosa PAO1 assessed as fold increase in pfeA transcription level at 10 uM incubated for 8 hrs in presence of iron-depleted CAA medium by qRT-PCR analysis; format: functional
Outline: (§1)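 Cells grown in CAA medium for 8 h at 30 °C with vigorous shaking, with or without 10 μM compound; 2.5 x 10⁸ cells stabilized in two volumes RNAprotect; RNA processed per earlier protocol; RT-qPCR with primer efficiencies from serially diluted genomic DNA; double ΔCT analysis.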

[2] = system: Pseudomonas aeruginosa; assay: Antimicrobial activity against Pseudomonas aeruginosa harboring deltapvdF-deltapchA mutant with PirA deletion assessed as reduction of bacterial growth at 10 uM by growth kinetic assay; format: functional, organism-based
Outline: (§2)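 Overnight LB culture washed, regrown in CAA at 30 °C, washed, resuspended in CAA at OD600 0.02; fresh sterile-filtered aqueous compound added to 10 µM final; OD600 read in plate reader for 48 h at 30 °C with regular agitation.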

[3] = system: Pseudomonas aeruginosa; assay: Antimicrobial activity against Pseudomonas aeruginosa harboring deltapvdF-deltapchA mutant assessed as effect on pirA transcription level at 10 uM incubated for 8 hrs in presence of iron-depleted CAA medium by qRT-PCR analysis; format: functional, organism-based; outline: as §1
[4] = system: Pseudomonas aeruginosa; assay: Antimicrobial activity against Pseudomonas aeruginosa harboring deltapvdF-deltapchA mutant assessed as decrease in fptA transcription level at 10 uM incubated for 8 hrs in presence of iron-depleted CAA medium by qRT-PCR analysis; format: functional, organism-based; outline: as §1
[5] = system: Pseudomonas aeruginosa; assay: Antimicrobial activity against Pseudomonas aeruginosa PAO1 assessed as inhibition of bacterial growth in presence of iron-depleted CAA medium; format: functional, organism-based
[6] = system: Pseudomonas aeruginosa; assay: Antimicrobial activity against Pseudomonas aeruginosa harboring deltapvdF-deltapchA mutant assessed as inhibition of bacterial growth by measuring minimal inhibitory concentration incubated for 48 hrs in presence of iron-depleted CAA medium; format: functional
[7] = system: Pseudomonas aeruginosa; assay: Antimicrobial activity against Pseudomonas aeruginosa harboring deltapvdF-deltapchA mutant with PfeA deletion assessed as reduction of bacterial growth at 10 uM by growth kinetic assay; format: functional, organism-based; outline: as §2
[8] = system: Pseudomonas aeruginosa; assay: Antimicrobial activity against Pseudomonas aeruginosa harboring deltapvdF-deltapchA mutant assessed as inhibition of bacterial growth by measuring minimal inhibitory concentration incubated for 24 hrs in presence of iron-depleted CAA medium; format: functional
[9] = system: Pseudomonas aeruginosa; assay: Antimicrobial activity against Pseudomonas aeruginosa harboring deltapvdF-deltapchA mutant with PirA-PfeA dual deletion assessed as reduction of bacterial growth at 10 uM by growth kinetic assay; format: functional, organism-based; outline: as §2
[10] = system: Pseudomonas aeruginosa; assay: Antimicrobial activity against Pseudomonas aeruginosa harboring deltapvdF-deltapchA mutant assessed as increase in pfeA transcription level at 10 uM incubated for 8 hrs in presence of iron-depleted CAA medium by qRT-PCR analysis; format: functional, organism-based; outline: as §1

## C#CCNC(=O)CN1CCN(CC(=O)NCCNC(=O)c2cccc(O)c2O)CCN(CC(=O)NCCNC(=O)c2cccc(O)c2O)CCN(CC(=O)NCCNC(=O)c2cccc(O)c2O)CC1
[1]
  fold change (FC): 2
[2]
  Activity: Active
[3]
  Activity: inactive
[4]
  Activity: Active
[5]
  Activity: inactive
[6]
  MIC: 64 µM
[7]
  Activity: inactive
[8]
  MIC: 64 µM

## CC[C@H](C)[C@H](NC(=O)[C@H](CCSC)NC(=O)[C@@H](NC(=O)[C@H](C)NC(=O)CNC(=O)[C@H](CC(C)C)NC(=O)[C@H](CC(=O)O)NC(=O)[C@@H](NC(=O)[C@H](CO)NC(=O)[C@H](CO)NC(=O)[C@@H](N)CC(=O)O)C(C)C)[C@@H](C)O)C(=O)N[C@H](C(=O)N[C@@H](CO)C(=O)N[C@@H](CC(N)=O)C(=O)N[C@@H](CCC(N)=O)C(=O)N[C@@H](CC(C)C)C(=O)NCC(=O)N[C@H](C(=O)N[C@H](C(=O)N[C@@H](CCCCNC(=O)COCC(=O)NCCOCCOCCOCCOCCOCCOCCOCCOCCn1cc(CCCC(=O)Nc2c(CNC(=O)c3cccc(O)c3O)cc(CNC(=O)c3cccc(O)c3O)cc2CNC(=O)c2cccc(O)c2O)nn1)C(N)=O)[C@@H](C)CC)[C@@H](C)O)[C@@H](C)O (H-DSSVDLGATMITSNQLGTIK(X1)-NH2)
[2]
  Activity: inactive
[3]
  Activity: inactive
[4]
  Activity: Active
[5]
  Activity: inactive
[9]
  Activity: Active
[6]
  MIC: > 64 µM
[10]
  Activity: Active
[7]
  Activity: Active
[8]
  MIC: > 64 µM

## CC[C@H](C)[C@H](NC(=O)[C@H](CC(C)C)NC(=O)[C@@H](N)CO)C(=O)N[C@@H](CCCNC(=N)N)C(=O)N[C@H](C(=O)N[C@@H](CO)C(=O)N[C@@H](CCC(N)=O)C(=O)N[C@@H](CC(=O)O)C(=O)N[C@@H](CC(=O)O)C(=O)N[C@@H](CC(C)C)C(=O)N[C@H](C(=O)N[C@@H](CCC(N)=O)C(=O)N[C@@H](CCSC)C(=O)N[C@@H](CO)C(=O)N1CCC[C@H]1C(=O)N[C@@H](CO)C(=O)N[C@H](C(=O)N[C@H](C(=O)N[C@@H](CO)C(=O)N[C@@H](C)C(=O)N[C@@H](C)C(=O)N[C@@H](CCCNC(=N)N)C(=O)N1CCC[C@H]1C(=O)N[C@@H](CCCCNC(=O)COCC(=O)NCCOCCOCCOCCOCCOCCOCCOCCOCCn1cc(CCCC(=O)Nc2c(CNC(=O)c3cccc(O)c3O)cc(CNC(=O)c3cccc(O)c3O)cc2CNC(=O)c2cccc(O)c2O)nn1)C(N)=O)[C@@H](C)CC)C(C)C)C(C)C)C(C)C (H-SLIRVSQDDLVQMSPSVISAARPK(X1)-NH2)
[2]
  Activity: inactive
[5]
  Activity: inactive
[9]
  Activity: Active
[6]
  MIC: > 64 µM
[7]
  Activity: Active
[8]
  MIC: > 64 µM

## CC[C@H](C)[C@H](NC(=O)[C@H](CCSC)NC(=O)[C@@H](NC(=O)[C@H](C)NC(=O)CNC(=O)[C@H](CC(C)C)NC(=O)[C@H](CC(=O)O)NC(=O)[C@@H](NC(=O)[C@H](CO)NC(=O)[C@H](CO)NC(=O)[C@H](CC(=O)O)NC(=O)COCC(=O)NCCOCCOCCOCCOCCOCCOCCOCCOCCn1cc(CCCC(=O)Nc2c(CNC(=O)c3cccc(O)c3O)cc(CNC(=O)c3cccc(O)c3O)cc2CNC(=O)c2cccc(O)c2O)nn1)C(C)C)[C@@H](C)O)C(=O)N[C@H](C(=O)N[C@@H](CO)C(=O)N[C@@H](CC(N)=O)C(=O)N[C@@H](CCC(N)=O)C(=O)N[C@@H](CC(C)C)C(=O)NCC(=O)N[C@H](C(=O)N[C@H](C(=O)N[C@@H](CCCCN)C(N)=O)[C@@H](C)CC)[C@@H](C)O)[C@@H](C)O (X1-DSSVDLGATMITSNQLGTIK-NH2)
[2]
  Activity: inactive
[3]
  Activity: inactive
[4]
  Activity: Active
[5]
  Activity: inactive
[9]
  Activity: Active
[6]
  MIC: > 64 µM
[10]
  Activity: Active
[7]
  Activity: Active
[8]
  MIC: > 64 µM

## CC[C@H](C)[C@H](NC(=O)[C@H](CC(C)C)NC(=O)[C@H](CO)NC(=O)COCC(=O)NCCOCCOCCOCCOCCOCCOCCOCCOCCn1cc(CCCC(=O)Nc2c(CNC(=O)c3cccc(O)c3O)cc(CNC(=O)c3cccc(O)c3O)cc2CNC(=O)c2cccc(O)c2O)nn1)C(=O)N[C@@H](CCCNC(=N)N)C(=O)N[C@H](C(=O)N[C@@H](CO)C(=O)N[C@@H](CCC(N)=O)C(=O)N[C@@H](CC(=O)O)C(=O)N[C@@H](CC(=O)O)C(=O)N[C@@H](CC(C)C)C(=O)N[C@H](C(=O)N[C@@H](CCC(N)=O)C(=O)N[C@@H](CCSC)C(=O)N[C@@H](CO)C(=O)N1CCC[C@H]1C(=O)N[C@@H](CO)C(=O)N[C@H](C(=O)N[C@H](C(=O)N[C@@H](CO)C(=O)N[C@@H](C)C(=O)N[C@@H](C)C(=O)N[C@@H](CCCNC(=N)N)C(=O)N1CCC[C@H]1C(=O)N[C@@H](CCCCN)C(N)=O)[C@@H](C)CC)C(C)C)C(C)C)C(C)C (X1-SLIRVSQDDLVQMSPSVISAARPK-NH2)
[2]
  Activity: inactive
[5]
  Activity: inactive
[9]
  Activity: Active
[6]
  MIC: > 64 µM
[7]
  Activity: Active
[8]
  MIC: > 64 µM

## CC[C@H](C)[C@H](NC(=O)[C@@H](NC(=O)COCC(=O)NCCOCCOCCOCCOCCOCCOCCOCCOCCn1cc(CCCC(=O)Nc2c(CNC(=O)c3cccc(O)c3O)cc(CNC(=O)c3cccc(O)c3O)cc2CNC(=O)c2cccc(O)c2O)nn1)C(C)C)C(=O)N[C@@H](CCC(=O)O)C(=O)N[C@@H](CC(C)C)C(=O)NCC(=O)N[C@@H](CCC(=O)O)C(=O)N[C@@H](CCC(N)=O)C(=O)N[C@H](C(=O)N[C@H](C(=O)N[C@H](C(=O)N[C@@H](C)C(=O)N[C@H](C(=O)N[C@@H](C)C(=O)N[C@@H](CCC(N)=O)C(=O)N[C@@H](CCC(=O)O)C(=O)N[C@@H](CCC(=O)O)C(=O)N[C@H](C(=O)N[C@@H](CCCCN)C(=O)N[C@@H](CCC(N)=O)C(=O)N[C@@H](CCCCN)C(N)=O)[C@@H](C)O)[C@@H](C)O)C(C)C)C(C)C)[C@@H](C)O (X1-VIELGEQTVVATAQEETKQK-NH2)
[2]
  Activity: inactive
[5]
  Activity: inactive
[9]
  Activity: Active
[6]
  MIC: > 64 µM
[7]
  Activity: Active
[8]
  MIC: > 64 µM

## H-DSSVDLGATMITSNQLGTIK-NH2
[2]
  Activity: inactive
[3]
  Activity: inactive
[4]
  Activity: Active
[5]
  Activity: inactive
[9]
  Activity: inactive
[10]
  Activity: inactive
[7]
  Activity: inactive

## H-SLIRVSQDDLVQMSPSVISAARPK-NH2
[2]
  Activity: inactive
[3]
  Activity: inactive
[4]
  Activity: Active
[5]
  Activity: inactive
[9]
  Activity: inactive
[10]
  Activity: inactive
[7]
  Activity: inactive

## H-VIELGEQTVVATAQEETKQK-NH2
[2]
  Activity: inactive
[3]
  Activity: inactive
[4]
  Activity: Active
[5]
  Activity: inactive
[9]
  Activity: inactive
[10]
  Activity: inactive
[7]
  Activity: inactive
